Results published in ChEMBL document CHEMBL1130061, “Discovery and biological activity of orally active peptidyl trifluoromethyl ketone inhibitors of human neutrophil elastase” (J Med Chem, 1997).
Peptide text beside a SMILES is read from it.

Experiments:
Cricetinae gen. sp. [1] = test: Inhibition at the oral dose of 25 mg/kg 30 min prior to […] dose of 10 microg of HNE in hamster; assay type: functional, Cricetulus griseus
Neutrophil elastase = target: T1, Neutrophil elastase (Homo sapiens, UniProt P08246); test: Inhibitory activity against Human Neutrophil Elastase by HNE-catalyzed hydrolysis of MeO-Suc-Ala-Ala-Pro-Val-pNa
T1 sequence (P08246 whole entry): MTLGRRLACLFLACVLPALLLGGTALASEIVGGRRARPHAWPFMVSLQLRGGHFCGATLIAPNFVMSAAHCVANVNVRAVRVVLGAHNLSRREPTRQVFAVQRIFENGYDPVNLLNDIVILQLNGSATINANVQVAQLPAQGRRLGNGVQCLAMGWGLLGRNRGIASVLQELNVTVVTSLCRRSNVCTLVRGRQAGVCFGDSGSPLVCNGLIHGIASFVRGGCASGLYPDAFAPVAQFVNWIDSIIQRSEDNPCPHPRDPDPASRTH

Cricetinae gen. sp. [2] = test: Inhibition at the oral dose of 10 mg/kg 30 min prior to […] dose of 50 microg of HNE in hamster; assay type: functional, Cricetulus griseus
In short: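 Anesthetized hamsters received HNE (50 µg/hamster) intratracheally, with the compound given orally as a solution in 10% PEG/PBS 30 min beforehand. Lung hemorrhage was quantified 4 h later by spectrophotometric hemoglobin measurement in lung lavage. Percent inhibition is relative to HNE and saline controls: 100% equals saline, 0% equals HNE.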

Mesocricetus auratus [3] = organism: Mesocricetus auratus; test: Reduction in wet lung weight relative to the body weight in hamsters
Mesocricetus auratus [4] = test: Oral administration at a dose of 37.5 mg/kg 30 min prior to HNE and reduction in the number of white blood cells was reported
Mesocricetus auratus [5] = test: Oral administration at a dose of 37.5 mg/kg 30 min prior to HNE (100 mg/hamster) and reduction in the number of white blood cells was reported

SMILES	Ki (Neutrophil elastase) [nM]	inhibition in vivo at 25 mg/kg (Cricetinae gen. sp. [1]) [%]	inhibition in vivo at 10 mg/kg (Cricetinae gen. sp. [2]) [%]	Lw/Bw (Mesocricetus auratus [3])	Reduction (Mesocricetus auratus [4]) [%]	Reduction (Mesocricetus auratus [5]) [%]
CC(C)[C@H](NC(=O)c1ccc(C(=O)N2CCOCC2)cc1)C(=O)N1CCC[C@H]1C(=O)N[C@H](C(=O)C(F)(F)C(F)(F)F)C(C)C	25	74	–	–	–	–
CC(C)[C@H](NC(=O)N1CCOCC1)C(=O)N1CCC[C@H]1C(=O)N[C@H](C(=O)C(F)(F)C(F)(F)F)C(C)C	170	69	–	–	–	–
COc1ccc(S(=O)(=O)N[C@H](C(=O)N2CCCC2C(=O)NC(C(=O)C(F)(F)F)C(C)C)C(C)C)cc1 (stereo partly drawn)	8	–	–	29	–	-42
COc1ccc(C(=O)N[C@H](C(=O)N2CCC[C@H]2C(=O)N[C@H](C(=O)C(F)(F)F)C(C)C)C(C)C)cc1	–	–	84	77	91	–

The next lines start with results.

Ki (Neutrophil elastase) [nM]	SMILES	inhibition in vivo at 25 mg/kg (Cricetinae gen. sp. [1]) [%]	inhibition in vivo at 10 mg/kg (Cricetinae gen. sp. [2]) [%]	Lw/Bw (Mesocricetus auratus [3])	Reduction (Mesocricetus auratus [4]) [%]	Reduction (Mesocricetus auratus [5]) [%]
1.3	CC(C)[C@H](NC(=O)Oc1ccccc1)C(=O)N1CCC[C@H]1C(=O)N[C@H](C(=O)C(F)(F)F)C(C)C	–	91	62	77	–
6.8	CC(C)[C@H](NC(=O)c1ccccc1)C(=O)N1CCC[C@H]1C(=O)N[C@H](C(=O)C(F)(F)F)C(C)C (HELM PEPTIDE1{[O=C(c1ccccc1)[*:2]].V.P.V.[FC(F)(F)[*:1]]}$$$$V2.0)	–	–	62	–	-7
3.8	CC(C)[C@H](NC(=O)c1ccncc1)C(=O)N1CCC[C@H]1C(=O)N[C@H](C(=O)C(F)(F)F)C(C)C	–	–	-15	–	-45
0.63	CC(C)[C@H](NC(=O)Oc1ccc(F)cc1)C(=O)N1CCC[C@H]1C(=O)N[C@H](C(=O)C(F)(F)F)C(C)C	–	–	63	–	-67
